pIC50: −log10 of the molar value.
Experiments:
[1] = molecular target: Sodium-dependent dopamine transporter (Homo sapiens, UniProt Q01959); test: Displacement of [3H]WIN35428 from human DAT transfected cell membrane
[2] = molecular target: Sodium-dependent serotonin transporter (Homo sapiens, UniProt P31645); test: Displacement of [3H]citalopram from human SERT expressed in HEK293 cell membrane; type: cell membranes
Procedure, shortened: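 Human SERT was labelled with [3H]citalopram at a fixed concentration and competed against a range of test-drug concentrations. Nonspecific binding was measured with fluoxetine at 10 μM. IC50 reported as mean ± SEM of at least three independent experiments, each run in triplicate. Some entries are screening data from replicate triplicate experiments.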

Sequence of Sodium-dependent dopamine transporter (Q01959 whole entry): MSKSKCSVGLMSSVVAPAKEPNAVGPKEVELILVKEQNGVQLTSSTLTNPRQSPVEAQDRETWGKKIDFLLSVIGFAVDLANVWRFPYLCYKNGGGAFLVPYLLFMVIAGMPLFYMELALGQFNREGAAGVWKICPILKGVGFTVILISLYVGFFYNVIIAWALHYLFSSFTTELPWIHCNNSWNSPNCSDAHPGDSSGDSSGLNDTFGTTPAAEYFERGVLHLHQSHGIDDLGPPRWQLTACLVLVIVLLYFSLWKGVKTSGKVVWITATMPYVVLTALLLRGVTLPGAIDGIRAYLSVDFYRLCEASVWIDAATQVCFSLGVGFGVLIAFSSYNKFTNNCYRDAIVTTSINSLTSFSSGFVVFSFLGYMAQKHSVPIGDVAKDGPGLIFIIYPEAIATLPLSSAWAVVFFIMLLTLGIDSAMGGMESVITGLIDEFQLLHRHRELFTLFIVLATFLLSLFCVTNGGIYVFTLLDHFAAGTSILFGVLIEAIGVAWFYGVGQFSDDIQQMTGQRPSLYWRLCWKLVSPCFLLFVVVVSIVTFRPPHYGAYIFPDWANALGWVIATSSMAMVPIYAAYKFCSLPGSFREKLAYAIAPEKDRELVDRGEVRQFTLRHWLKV
Sequence of Sodium-dependent serotonin transporter (P31645 whole entry): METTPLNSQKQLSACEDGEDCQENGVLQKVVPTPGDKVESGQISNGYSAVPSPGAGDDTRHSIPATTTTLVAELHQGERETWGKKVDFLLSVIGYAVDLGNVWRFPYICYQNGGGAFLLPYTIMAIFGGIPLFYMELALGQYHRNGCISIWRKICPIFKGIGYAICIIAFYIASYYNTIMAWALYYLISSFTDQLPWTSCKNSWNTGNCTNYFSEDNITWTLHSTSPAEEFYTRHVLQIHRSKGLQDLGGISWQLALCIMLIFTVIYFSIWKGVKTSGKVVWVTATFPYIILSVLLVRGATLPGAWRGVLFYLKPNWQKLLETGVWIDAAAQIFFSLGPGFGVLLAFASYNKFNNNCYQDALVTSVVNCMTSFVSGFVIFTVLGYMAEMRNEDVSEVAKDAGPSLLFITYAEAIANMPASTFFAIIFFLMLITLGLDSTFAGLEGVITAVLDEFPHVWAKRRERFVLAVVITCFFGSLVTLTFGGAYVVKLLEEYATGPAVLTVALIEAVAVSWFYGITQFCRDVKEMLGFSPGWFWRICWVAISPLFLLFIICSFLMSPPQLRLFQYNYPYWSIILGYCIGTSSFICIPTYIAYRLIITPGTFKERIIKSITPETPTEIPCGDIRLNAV

| SMILES | pIC50 [1] | pIC50 [2] |
| --- | --- | --- |
| Cc1cc(C2=C(c3ccccc3)CC3CCC2S3)on1 (stereo unspecified) | < 5.70 | < 5.00 |
| Cc1cc(C2=C(c3ccc(F)cc3)CC3CCC2S3)on1 (stereo unspecified) | < 6.00 | < 5.00 |
| Cc1cc(C2=C(c3ccc(Cl)cc3)CC3CCC2S3)on1 (stereo unspecified) | 6.81 | < 5.00 |
| Cc1cc(C2=C(c3ccc(Br)cc3)CC3CCC2S3)on1 (stereo unspecified) | 6.86 | < 5.00 |
| Cc1cc(C2=C(c3ccc(Cl)c(Cl)c3)CC3CCC2S3)on1 (stereo unspecified) | 7.16 | < 5.00 |
| c1ccc(C2=C(c3cc(-c4ccccc4)no3)C3CCC(C2)S3)cc1 (stereo unspecified) | < 5.30 | < 5.00 |
| Fc1ccc(C2=C(c3cc(-c4ccccc4)no3)C3CCC(C2)S3)cc1 (stereo unspecified) | < 5.70 | < 5.00 |
| Clc1ccc(C2=C(c3cc(-c4ccccc4)no3)C3CCC(C2)S3)cc1 (stereo unspecified) | 7.18 | < 5.00 |
| Brc1ccc(C2=C(c3cc(-c4ccccc4)no3)C3CCC(C2)S3)cc1 (stereo unspecified) | 6.90 | < 5.00 |
| Clc1ccc(C2=C(c3cc(-c4ccccc4)no3)C3CCC(C2)S3)cc1Cl (stereo unspecified) | 6.48 | < 5.00 |
| Cc1cc([C@@H]2C3CCC(C[C@H]2c2ccccc2)S3)on1 (stereo partly specified) | 7.19 | < 5.00 |
| Cc1cc([C@@H]2C3CCC(C[C@H]2c2ccc(F)cc2)S3)on1 (stereo partly specified) | 7.66 | < 5.00 |
| Cc1cc([C@@H]2C3CCC(C[C@H]2c2ccc(Cl)cc2)S3)on1 (stereo partly specified) | 7.49 | < 5.15 |
| Cc1cc([C@@H]2C3CCC(C[C@H]2c2ccc(Br)cc2)S3)on1 (stereo partly specified) | 7.33 | < 5.40 |
| Cc1cc([C@@H]2C3CCC(C[C@H]2c2ccc(Cl)c(Cl)c2)S3)on1 (stereo partly specified) | 6.99 | < 5.70 |
| c1ccc(-c2cc(C3C4CCC(C[C@H]3c3ccccc3)S4)on2)cc1 (stereo partly specified) | < 6.00 | < 5.00 |
| Fc1ccc([C@@H]2CC3CCC(S3)C2c2cc(-c3ccccc3)no2)cc1 (stereo partly specified) | 6.34 | < 5.00 |
| Clc1ccc([C@@H]2CC3CCC(S3)C2c2cc(-c3ccccc3)no2)cc1 (stereo partly specified) | 6.89 | < 5.00 |
| Brc1ccc([C@@H]2CC3CCC(S3)C2c2cc(-c3ccccc3)no2)cc1 (stereo partly specified) | 6.62 | < 5.00 |
| Clc1ccc([C@@H]2CC3CCC(S3)C2c2cc(-c3ccccc3)no2)cc1Cl (stereo partly specified) | 6.30 | < 5.00 |
| Cc1cc([C@@H]2C3CCC(C[C@@H]2c2ccccc2)S3)on1 (stereo partly specified) | 7.92 | < 5.00 |
| Cc1cc([C@@H]2C3CCC(C[C@@H]2c2ccc(F)cc2)S3)on1 (stereo partly specified) | 8.15 | < 6.00 |
| Cc1cc([C@@H]2C3CCC(C[C@@H]2c2ccc(Cl)cc2)S3)on1 (stereo partly specified) | 8.14 | < 6.00 |
| Cc1cc([C@@H]2C3CCC(C[C@@H]2c2ccc(Br)cc2)S3)on1 (stereo partly specified) | 7.85 | 6.12 |
| Cc1cc([C@@H]2C3CCC(C[C@@H]2c2ccc(Cl)c(Cl)c2)S3)on1 (stereo partly specified) | 7.36 | 6.12 |
| c1ccc(-c2cc(C3C4CCC(C[C@@H]3c3ccccc3)S4)on2)cc1 (stereo partly specified) | 6.80 | < 5.00 |
| Fc1ccc([C@H]2CC3CCC(S3)C2c2cc(-c3ccccc3)no2)cc1 (stereo partly specified) | 7.31 | < 5.00 |
| Clc1ccc([C@H]2CC3CCC(S3)C2c2cc(-c3ccccc3)no2)cc1Cl (stereo partly specified) | 6.57 | < 5.00 |

From ChEMBL document CHEMBL1641369, “The synthesis and biological evaluation of 2-(3-methyl or 3-phenylisoxazol-5-yl)-3-aryl-8-thiabicyclo[3.2.1]octanes” (Bioorg Med Chem Lett, 2011)
